Source: ChEMBL document CHEMBL4033712, “Synthesis and biological evaluation of new C-12(α/β)-(N-) sulfamoyl-phenylamino-14-deoxy-andrographolide derivatives as potent anti-cancer agents” (Bioorg Med Chem Lett, 2017)

Assays:
Assay type in all cases: functional
HCT-116 = test: Growth inhibition of human HCT116 cells incubated for 48 hrs by sulforhodamine B assay; conditions: HCT-116, 48 h
Method in brief: (§1)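 NCI-60 five-dose screen at 0.01, 0.1, 1, 10 and 100 µM, 48 h incubation, sulforhodamine B end point. GI50 (50% decrease in net growth), TGI (total growth inhibition) and LC50 (net 50% loss of initial cells) taken from log concentration versus % growth inhibition curves.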

BT-549 = test: Growth inhibition of human BT549 cells incubated for 48 hrs by sulforhodamine B assay; conditions: BT-549, 48 h; method in brief: as §1
HOP-92 [1] = test: Growth inhibition of human HOP92 cells incubated for 48 hrs by sulforhodamine B assay; conditions: HOP-92, 48 h; method in brief: as §1
U-251 = test: Growth inhibition of human U251 cells incubated for 48 hrs by sulforhodamine B assay; conditions: U-251, 48 h
Method in brief: (§2)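 NCI 60 human tumour cell line panel, five-dose study at 0.01, 0.1, 1, 10 and 100 µM, 48 h incubation. Sulforhodamine B protein-binding dye end point. GI50 (50% decrease in net cell growth), TGI (total growth inhibition) and LC50 (net 50% loss of initial cells) read from log concentration versus % growth inhibition curves.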

CCRF-CEM = test: Growth inhibition of human CCRF-CEM cells incubated for 48 hrs by sulforhodamine B assay; method in brief: as §1
SK-MEL-2 = test: Growth inhibition of human SK-MEL-2 cells incubated for 48 hrs by sulforhodamine B assay; conditions: SK-MEL-2, 48 h; method in brief: as §2
SF-268 = test: Growth inhibition of human SF268 cells incubated for 48 hrs by sulforhodamine B assay; conditions: SF-268, 48 h; method in brief: as §2
PC-3 = test: Growth inhibition of human PC3 cells incubated for 48 hrs by sulforhodamine B assay; conditions: PC-3, 48 h; method in brief: as §1
K562 = test: Growth inhibition of human K562 cells incubated for 48 hrs by sulforhodamine B assay; conditions: K562, 48 h; method in brief: as §1
RXF 393 = test: Growth inhibition of human RXF393 cells incubated for 48 hrs by sulforhodamine B assay; conditions: RXF 393, 48 h; method in brief: as §2
HOP-62 = test: Growth inhibition of human HOP62 cells incubated for 48 hrs by sulforhodamine B assay; conditions: HOP-62, 48 h; method in brief: as §1
NCI-H226 = test: Growth inhibition of human NCI-H226 cells incubated for 48 hrs by sulforhodamine B assay; conditions: NCI-H226, 48 h; method in brief: as §1
SK-MEL-5 = test: Growth inhibition of human SK-MEL-5 cells incubated for 48 hrs by sulforhodamine B assay; conditions: SK-MEL-5, 48 h; method in brief: as §2
T47D = test: Growth inhibition of human T47D cells incubated for 48 hrs by sulforhodamine B assay; method in brief: as §2
NCI-H460 = test: Growth inhibition of human NCI-H460 cells incubated for 48 hrs by sulforhodamine B assay; conditions: NCI-H460, 48 h; method in brief: as §1
HOP-92 [2] = test: Anticancer activity against human HOP92 cells assessed as cell growth at 10 uM after 48 hrs by sulforhodamine B assay relative to control; conditions: HOP-92, 48 h, read-out: Activity
Method in brief: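 Single-dose NCI-60 panel screen: compound added at 10 µM and the culture incubated 48 h. The end point was read by protein staining with sulforhodamine B. The value is percent growth of treated cells relative to untreated control cells, reported as a mean graph across the panel.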

MDA-MB-435 = test: Growth inhibition of human MDA-MB-435 cells incubated for 48 hrs by sulforhodamine B assay; conditions: MDA-MB-435, 48 h; method in brief: as §1
UACC-257 = test: Growth inhibition of human UACC257 cells incubated for 48 hrs by sulforhodamine B assay; conditions: UACC-257, 48 h; method in brief: as §2
ACHN = test: Growth inhibition of human ACHN cells incubated for 48 hrs by sulforhodamine B assay; method in brief: as §1
SF-295 = test: Growth inhibition of human SF295 cells incubated for 48 hrs by sulforhodamine B assay; conditions: SF-295, 48 h; method in brief: as §2
SNB-75 = test: Growth inhibition of human SNB75 cells incubated for 48 hrs by sulforhodamine B assay; conditions: SNB-75, 48 h; method in brief: as §2
Hs-578T = test: Growth inhibition of human Hs 578T cells incubated for 48 hrs by sulforhodamine B assay; method in brief: as §1
COLO 205 = test: Growth inhibition of human COLO205 cells incubated for 48 hrs by sulforhodamine B assay; conditions: COLO 205, 48 h; method in brief: as §1
TK-10 = test: Growth inhibition of human TK10 cells incubated for 48 hrs by sulforhodamine B assay; conditions: TK-10, 48 h; method in brief: as §2
KM12 = test: Growth inhibition of human KM12 cells incubated for 48 hrs by sulforhodamine B assay; conditions: KM12, 48 h; method in brief: as §1
SR = test: Growth inhibition of human SR cells incubated for 48 hrs by sulforhodamine B assay; method in brief: as §2
SW-620 = test: Growth inhibition of human SW620 cells incubated for 48 hrs by sulforhodamine B assay; conditions: SW-620, 48 h; method in brief: as §2
CAKI-1 = test: Growth inhibition of human Caki1 cells incubated for 48 hrs by sulforhodamine B assay; conditions: CAKI-1, 48 h; method in brief: as §1
[3] = read-out: LC50 (the source's name)

SMILES: C=C1CC[C@@H]2[C@](C)(COC(C)=O)[C@H](OC(C)=O)CC[C@@]2(C)[C@H]1CC(Nc1ccc(S(=O)(=O)Nc2ccc(Cl)nn2)cc1)C1=CCOC1=O (some centres not stated)
- GI50 (HCT-116): 1.08 µM
- TGI (HCT-116): 2.32 µM
- CC50 (HCT-116; [3]): 4.96 µM
- GI50 (BT-549): 1.58 µM
- TGI (BT-549): 3.14 µM
- CC50 (BT-549; [3]): 6.28 µM
- GI50 (HOP-92 [1]): 2.7 µM
- TGI (HOP-92 [1]): 7.89 µM
- CC50 (HOP-92 [1]; [3]): 27.5 µM
- GI50 (U-251): 1.68 µM
- TGI (U-251): 3.05 µM
- CC50 (U-251; [3]): 5.52 µM
- GI50 (CCRF-CEM): 0.46 µM
- TGI (CCRF-CEM): 2.6 µM
- CC50 (CCRF-CEM; [3]): > 100 µM
- GI50 (SK-MEL-2): 1.77 µM
- TGI (SK-MEL-2): 3.99 µM
- CC50 (SK-MEL-2; [3]): 8.97 µM
- GI50 (SF-268): 1.8 µM
- TGI (SF-268): 3.67 µM
- CC50 (SF-268; [3]): 7.51 µM
- GI50 (PC-3): 2.24 µM
- TGI (PC-3): 5.25 µM
- CC50 (PC-3; [3]): 15.8 µM
- GI50 (K562): 0.52 µM
- TGI (K562): 5.19 µM
- CC50 (K562; [3]): > 100 µM
- GI50 (RXF 393): 1.77 µM
- TGI (RXF 393): 3.29 µM
- CC50 (RXF 393; [3]): 6.14 µM
- GI50 (HOP-62): 1.46 µM
- TGI (HOP-62): 2.99 µM
- CC50 (HOP-62; [3]): 6.12 µM
- GI50 (NCI-H226): 1.67 µM
- TGI (NCI-H226): 3.3 µM
- GI50 (SK-MEL-5): 1.6 µM
- TGI (SK-MEL-5): 3.13 µM
- CC50 (SK-MEL-5; [3]): 6.13 µM
- GI50 (T47D): 1.51 µM
- TGI (T47D): 4.25 µM
- CC50 (T47D; [3]): > 100 µM
- GI50 (NCI-H460): 2.03 µM
- TGI (NCI-H460): 4.31 µM
- CC50 (NCI-H460; [3]): 9.15 µM
- growth at 10 µM (HOP-92 [2]): 69.8%
- GI50 (MDA-MB-435): 1.4 µM
- TGI (MDA-MB-435): 3.17 µM
- CC50 (MDA-MB-435; [3]): 7.16 µM
- GI50 (UACC-257): 1.67 µM
- TGI (UACC-257): 3.89 µM
- CC50 (UACC-257; [3]): 9.03 µM
- GI50 (ACHN): 1.68 µM
- TGI (ACHN): 3.32 µM
- CC50 (ACHN; [3]): 6.57 µM
- GI50 (SF-295): 3.28 µM
- TGI (SF-295): 12.6 µM
- CC50 (SF-295; [3]): 35.6 µM
- GI50 (SNB-75): 1.44 µM
- TGI (SNB-75): 5.9 µM
- CC50 (SNB-75; [3]): 24.3 µM
- GI50 (Hs-578T): 6.17 µM
- LC50 (Hs-578T): > 100 µM
- TGI (Hs-578T): > 100 µM
- GI50 (COLO 205): 1.46 µM
- TGI (COLO 205): 3.16 µM
- CC50 (COLO 205; [3]): 6.86 µM
- GI50 (TK-10): 2.13 µM
- TGI (TK-10): 4.19 µM
- CC50 (TK-10; [3]): 8.25 µM
- GI50 (KM12): 1.7 µM
- TGI (KM12): 3.49 µM
- CC50 (KM12; [3]): 7.16 µM
- GI50 (SR): 1.35 µM
- TGI (SR): 8.1 µM
- CC50 (SR; [3]): > 100 µM
- GI50 (SW-620): 1.07 µM
- TGI (SW-620): 2.8 µM
- CC50 (SW-620; [3]): 7.34 µM
- GI50 (CAKI-1): 2.28 µM
- TGI (CAKI-1): 100 µM
- CC50 (CAKI-1; [3]): 31.7 µM

SMILES: C=C1CC[C@@H]2[C@](C)(COC(C)=O)[C@H](OC(C)=O)CC[C@@]2(C)[C@H]1CC(Nc1ccc(S(=O)(=O)Nc2nc(C)cc(C)n2)cc1)C1=CCOC1=O (some centres not stated)
- growth at 10 µM (HOP-92 [2]): 90.1%
